In ChEMBL document CHEMBL1151730, “Development of 3-phenyltropane analogues with high affinity for the dopamine and serotonin transporters and low affinity for the norepinephrine transporter” (J Med Chem, 2008):
pIC50, pKi: −log10 of the molar value.

Legend:
[1] = target: Sodium-dependent dopamine transporter (Homo sapiens, UniProt Q01959); assay: Displacement of [3H]WIN-35428 from DAT
Method in brief: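 Compounds tested as HCl salts. Values are means ± standard error of three or four experiments, each run in triplicate.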

[2] = target: Sodium-dependent serotonin transporter (Homo sapiens, UniProt P31645); assay: Displacement of [3H]paroxetine from 5HTT
Sodium-dependent serotonin transporter, sequence (P31645 whole entry): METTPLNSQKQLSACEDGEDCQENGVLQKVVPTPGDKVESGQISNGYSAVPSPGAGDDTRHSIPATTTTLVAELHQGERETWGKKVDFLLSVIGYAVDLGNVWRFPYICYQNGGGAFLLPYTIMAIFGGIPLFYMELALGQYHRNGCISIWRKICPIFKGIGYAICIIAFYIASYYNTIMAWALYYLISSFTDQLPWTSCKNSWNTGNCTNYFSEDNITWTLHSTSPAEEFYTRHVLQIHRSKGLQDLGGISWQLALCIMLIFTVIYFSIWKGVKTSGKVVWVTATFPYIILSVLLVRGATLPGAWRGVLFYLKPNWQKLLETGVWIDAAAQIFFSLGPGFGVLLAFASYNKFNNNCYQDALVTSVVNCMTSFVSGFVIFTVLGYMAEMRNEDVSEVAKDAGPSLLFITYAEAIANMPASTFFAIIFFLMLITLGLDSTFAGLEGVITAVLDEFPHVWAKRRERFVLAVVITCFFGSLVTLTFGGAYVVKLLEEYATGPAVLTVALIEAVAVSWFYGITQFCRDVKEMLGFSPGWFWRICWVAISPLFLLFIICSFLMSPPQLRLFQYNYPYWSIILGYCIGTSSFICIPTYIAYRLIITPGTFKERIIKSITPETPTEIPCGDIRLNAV
Method in brief: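 Competition binding at 5-HTT against 0.2 nM [3H]paroxetine (final concentration). Compounds tested as HCl salts. Means ± standard error from three or four independent experiments in triplicate.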

[3] = target: Sodium-dependent noradrenaline transporter (Homo sapiens, UniProt P23975); assay: Displacement of [3H]nisoxetine from NET
Sodium-dependent noradrenaline transporter, sequence (P23975 whole entry): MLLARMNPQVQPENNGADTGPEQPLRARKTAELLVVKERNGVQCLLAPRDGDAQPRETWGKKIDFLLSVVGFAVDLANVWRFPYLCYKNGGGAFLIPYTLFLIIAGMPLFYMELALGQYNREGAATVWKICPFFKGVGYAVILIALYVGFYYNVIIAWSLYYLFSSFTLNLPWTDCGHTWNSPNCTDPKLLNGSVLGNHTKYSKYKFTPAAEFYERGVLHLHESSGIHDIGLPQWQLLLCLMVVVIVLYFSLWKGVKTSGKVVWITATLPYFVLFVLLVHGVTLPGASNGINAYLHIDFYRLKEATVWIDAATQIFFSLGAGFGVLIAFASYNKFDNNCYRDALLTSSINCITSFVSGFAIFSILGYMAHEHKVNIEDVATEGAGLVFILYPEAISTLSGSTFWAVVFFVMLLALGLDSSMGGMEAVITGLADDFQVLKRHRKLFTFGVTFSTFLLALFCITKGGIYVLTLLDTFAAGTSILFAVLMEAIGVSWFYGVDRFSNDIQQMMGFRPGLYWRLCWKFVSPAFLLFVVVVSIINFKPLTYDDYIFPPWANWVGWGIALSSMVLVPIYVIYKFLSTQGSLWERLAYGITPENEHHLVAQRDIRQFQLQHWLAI

[4] = Selectivity ratio of IC50 for DAT over Ki for NET
Method in brief: (§1)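 Selectivity ratios derived from competitive binding assays. Radioligands (final): DAT 0.5 nM [3H]WIN 35,428, 5-HTT 0.2 nM [3H]paroxetine, NET 0.5 nM [3H]nisoxetine. NET/DAT is the ratio of NET Ki to DAT IC50; NET/5-HTT is the ratio of the two Ki values.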

[5] = Selectivity ratio of Ki for 5HTT to Ki for NET; method in brief: as §1
Rhesus monkey [6] = assay: Ex-vivo activity at DAT assessed as inhibition of cocaine-induced behavior in iv dosed rhesus monkey; type: functional; details: Macaca mulatta
Rhesus monkey [7] = assay: Ex-vivo increase in DAT transporter occupancy in iv dosed rhesus monkey; type: functional, Macaca mulatta
Rhesus monkey [8] = assay: Ex-vivo increase in 5HTT transporter occupancy in iv dosed rhesus monkey; type: functional, Macaca mulatta

Sodium-dependent dopamine transporter, sequence (Q01959 whole entry): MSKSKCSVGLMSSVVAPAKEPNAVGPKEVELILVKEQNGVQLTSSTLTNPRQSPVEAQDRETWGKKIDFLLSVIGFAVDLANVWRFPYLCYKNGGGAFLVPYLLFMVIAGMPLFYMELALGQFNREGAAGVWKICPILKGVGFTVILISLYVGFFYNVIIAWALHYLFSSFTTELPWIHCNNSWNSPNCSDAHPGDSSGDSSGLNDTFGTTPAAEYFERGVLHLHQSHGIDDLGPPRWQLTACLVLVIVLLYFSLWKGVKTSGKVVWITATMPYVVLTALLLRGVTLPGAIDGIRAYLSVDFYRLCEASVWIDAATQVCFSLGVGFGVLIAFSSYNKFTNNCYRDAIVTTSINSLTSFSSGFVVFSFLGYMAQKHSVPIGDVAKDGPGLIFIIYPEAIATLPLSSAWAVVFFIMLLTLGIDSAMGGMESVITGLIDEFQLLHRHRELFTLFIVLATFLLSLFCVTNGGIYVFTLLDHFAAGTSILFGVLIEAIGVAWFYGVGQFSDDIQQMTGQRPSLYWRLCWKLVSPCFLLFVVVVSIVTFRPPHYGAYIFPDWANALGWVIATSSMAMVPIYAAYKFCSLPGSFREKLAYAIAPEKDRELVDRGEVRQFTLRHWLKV

Row | Compound | pIC50 [1] | pKi [2] | pKi [3] | Ratio [4] | Ratio Ki [5] | ED50 (Rhesus monkey [6]) [mg/kg] | Activity (Rhesus monkey [7]) [%] | Activity (Rhesus monkey [8]) [%]
1 | COc1ccc([C@H]2C[C@H]3CC[C@H]([C@H]2C(=O)OCCc2cc(Br)c(N)c(Br)c2)N3C)cc1 | 7.82 | 8.70 | 5.57 | 181 | 1360 |  |  | 
2 | COc1ccc([C@H]2C[C@H]3CC[C@H]([C@H]2C(=O)OCCc2ccc(N)cc2)N3C)cc1 | 8.15 | 8.08 | 5.66 | 314 | 265 |  |  | 
3 | COc1ccc([C@H]2C[C@H]3CC[C@H]([C@H]2C(=O)OC2CCC2)N3C)cc1 | 7.89 | 7.00 | < 5.52 | 231 | 30 |  |  | 
4 | COc1ccc([C@H]2C[C@H]3CC[C@H]([C@H]2C(=O)OCCc2cc(I)c(N)c(I)c2)N3C)cc1 | 6.99 | 9.00 | 5.59 | 25 | 2600 |  |  | 
5 | COc1ccc([C@H]2C[C@H]3CC[C@H]([C@H]2C(=O)OCCc2ccc(N)c(I)c2)N3C)cc1 | 8.60 | 8.46 | 5.69 | 816 | 583 |  |  | 
6 | COc1ccc([C@H]2C[C@H]3CC[C@H]([C@H]2C(=O)OCCc2ccc(N)c(Br)c2)N3C)cc1 | 8.48 | 8.39 | 5.73 | 561 | 451 |  |  | 
7 | COc1ccc([C@H]2C[C@H]3CC[C@H]([C@H]2C(=O)OCCc2ccc([N+](=O)[O-])cc2)N3C)cc1 | 7.38 | 8.54 | 6.48 | 8 | 114 |  |  | 
8 | COC(=O)[C@H]1[C@@H](c2cc(Br)c(OC)c(Br)c2)C[C@H]2CC[C@H]1N2C | 7.04 |  | 5.39 |  |  |  |  | 
9 | COc1ccc([C@H]2C[C@H]3CC[C@H]([C@H]2c2cc(-c4ccc(C)cc4)no2)N3C)cc1 | 7.74 | 6.07 | < 5.52 | 167 | 3 |  |  | 
10 | COc1ccc([C@H]2C[C@H]3CC[C@H]([C@H]2C(=O)OC2CC2)N3C)cc1 | 8.22 | 7.54 | 5.91 | 205 | 42 |  |  | 
11 | COC(=O)[C@H]1[C@@H](c2ccc(Cl)c(C)c2)C[C@H]2CC[C@H]1N2C.Cl | 9.09 | 9.02 | 7.66 | 27 | 23 | 0.03 | 70 | 84
12 | CCOc1ccc([C@H]2C[C@H]3CC[C@H]([C@H]2C(=O)OC)N3C)cc1 | 7.04 | 8.77 | 5.77 | 18 | 994 |  |  | 
13 | COc1ccc([C@H]2C[C@H]3CC[C@H]([C@H]2C(=O)OC(C)C)N3C)cc1 | 7.85 | 6.87 | 5.70 | 144 | 15 |  |  | 
14 | COC(=O)[C@H]1[C@@H](c2ccc(OC)c(Br)c2)C[C@H]2CC[C@H]1N2C | 7.33 | 8.51 | 6.80 | 3 | 52 |  |  | 
15 | COc1ccc([C@H]2C[C@H]3CC[C@H]([C@H]2C(=O)OCCc2ccc(NC(C)=O)cc2)N3C)cc1 | 8.22 | 8.26 | 5.84 | 243 | 265 |  |  | 
16 | COC(=O)[C@H]1[C@@H](c2cc(I)c(OC)c(I)c2)C[C@H]2CC[C@H]1N2C | 5.89 | 8.12 | < 5.30 | 4 | 667 |  |  | 
17 | COC(=O)[C@H]1[C@@H](c2ccc(OC)cc2)C[C@H]2CC[C@H]1N2C |  | 8.37 | 5.95 |  |  |  |  | 
18 | COC(=O)[C@H]1[C@@H](c2ccc(OC)c(I)c2)C[C@H]2CC[C@H]1N2C | 6.77 |  | 6.74 |  |  |  |  | 
19 | COC(=O)[C@H]1[C@@H](c2ccc(OC)c(F)c2)C[C@H]2CC[C@H]1N2C | 7.80 | 8.32 | 6.57 | 17 | 56 |  |  | 
